Results: ChEMBL document CHEMBL1145179, “Synthesis and enzyme-specific activation of carbohydrate-geldanamycin conjugates with potent anticancer activity” (J Med Chem, 2005)

Legend:
Type in all cases: functional, cell-based
MCF7 [1] = test: Inhibitory concentration against human Breast cancer MCF-7 cell lines
Outline: (§1)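 MTS assay. Cells (2000-10 000) seeded in RPMI-1640 and grown 24 h, then exposed to various concentrations for 72 h at 37 °C under 5% CO₂. MTS (2 mg/ml) with PMS (25 µM) added for 3 h at 37 °C, and formazan read at 490 nm. IC50 taken from dose-response curves of % growth vs untreated control.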

K562 = test: Inhibitory concentration against human leukemia K562 cell lines; outline: as §1
HT-29 = test: Inhibitory concentration against human colorectal carcinoma HT-29 cell lines; outline: as §1
SW-620 = test: Inhibitory concentration against human colorectal carcinoma SW620 cell lines; outline: as §1
MCF7 [2] = test: Inhibitory concentration against human breast cancer MCF-7 cell lines; outline: as §1

Row | Compound | IC50 (MCF7 [1]) [µM] | IC50 (K562) [µM] | IC50 (HT-29) [µM] | IC50 (SW-620) [µM] | IC50 (MCF7 [2]) [µM]
1 | COC1/C=C\C=C(/C)C(=O)NC2=CC(=O)C(NCCCCCO[C@@H]3O[C@@H](CO)[C@H](O)[C@H](O)[C@@H]3O)=C(C[C@@H](C)C[C@H](OC)[C@H](O)C(C)/C=C(\C)[C@@H]1OC(N)=O)C2=O (stereo partly drawn) | > 17 | > 19 | > 13 | > 13 | 
2 | COC1/C=C\C=C(/C)C(=O)NC2=CC(=O)C(NCCOCCO[C@@H]3O[C@@H](CO)[C@H](O)[C@H](O)[C@@H]3O)=C(C[C@@H](C)C[C@H](OC)[C@H](O)C(C)/C=C(\C)[C@@H]1OC(N)=O)C2=O (stereo partly drawn) | > 22 | > 15 | > 13 | > 11 | 
3 | COC1/C=C\C=C(/C)C(=O)NC2=CC(=O)C(NCCO[C@@H]3O[C@@H](CO)[C@@H](O[C@@H]4O[C@@H](CO)[C@H](O)[C@H](O)[C@@H]4O)[C@H](O)[C@@H]3O)=C(C[C@@H](C)C[C@H](OC)[C@H](O)C(C)/C=C(\C)[C@@H]1OC(N)=O)C2=O (stereo partly drawn) | > 22 | > 25 | > 25 | > 20 | 
4 | COC1/C=C\C=C(/C)C(=O)NC2=CC(=O)C(NCCO[C@@H]3O[C@@H](CO)[C@H](O)[C@H](O)[C@@H]3O)=C(C[C@@H](C)C[C@H](OC)[C@H](O)C(C)/C=C(\C)[C@@H]1OC(N)=O)C2=O (stereo partly drawn) | > 25 | > 23 | > 14 | > 8 | 

Results, then the compound that gave them:

Row | IC50 (MCF7 [1]) [µM] | IC50 (K562) [µM] | IC50 (HT-29) [µM] | IC50 (SW-620) [µM] | IC50 (MCF7 [2]) [µM] | Compound
5 | 0.754 | 0.381 | 0.105 | 0.0702 |  | COC1/C=C\C=C(/C)C(=O)NC2=CC(=O)C(NCCO[C@@H]3O[C@@H](CO)[C@@H](O)[C@H](O)[C@@H]3O)=C(C[C@@H](C)C[C@H](OC)[C@H](O)C(C)/C=C(\C)[C@@H]1OC(N)=O)C2=O (stereo partly drawn)
6 | > 12 | > 14 | > 6 | > 14 |  | COC1/C=C\C=C(/C)C(=O)NC2=CC(=O)C(NCCCO[C@@H]3O[C@@H](CO)[C@H](O)[C@H](O)[C@@H]3O)=C(C[C@@H](C)C[C@H](OC)[C@H](O)C(C)/C=C(\C)[C@@H]1OC(N)=O)C2=O (stereo partly drawn)
7 |  | 0.0221 | 0.0245 | 0.0062 | 0.0065 | COC1=C2C[C@@H](C)C[C@H](OC)[C@H](O)[C@@H](C)/C=C(\C)[C@H](OC(N)=O)[C@@H](OC)/C=C\C=C(/C)C(=O)NC(=CC1=O)C2=O [GELDANAMYCIN]
